Experiment [1] deals with T1, Histamine H3 receptor (Homo sapiens, UniProt Q9Y5N1). In words: Displacement of [3H[N-alpha-methylhistamine form human recombinant histamine H3 receptor expressed in CHO cells after 1 hr by liquid scintillation counting. Format: cell-based. Summed up:
(§1)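 Used CHO cells stably expressing the human H3R for both affinity (pKi) and functional agonist measurements. Each value is the mean ± SEM of n = 3.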

Experiment [2] has as its target T1, Histamine H3 receptor. As to the kind of experiment: Agonist activity at human recombinant histamine H3 receptor expressed in CHO cells assessed as [35S]GTPgammaS binding after 1 hr by liquid scintillation counting. Format: functional, cell-based. Summed up:
as §1

In experiment [3] the target is T1, Histamine H3 receptor. In words: Agonist activity at human recombinant histamine H3 receptor expressed in CHO cells assessed as [35S]GTPgammaS binding at 10 nM after 1 hr by liquid scintillation counting relative to (R)-alpha-methylhistamine. The experiment is classed as functional, cell-based. Summed up: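 CHO cells stably expressing human H3R. Agonist response is given as a percent of the response to the reference H3R agonist. Results are mean ± SEM, n = 3.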

For experiment [4], the system named is Mus musculus. In words: Antistress activity against isolation-induced aggressive behavior in ICR mouse assessed as duration of attacks to intruder mouse at 30 mg/kg, po measured for 10 mins by resident-intruder test (RVb = 54.5 +/- 6.7 sec). The experiment is classed as functional.
Experiment [5] concerns Mus musculus. In words: Antistress activity against isolation-induced aggressive behavior in ICR mouse assessed as duration of attacks to intruder mouse at 7.5 mg/kg, po measured for 10 mins by resident-intruder test (RVb = 54.5 +/- 6.7 sec). The experiment is classed as functional.

Calls of active or inactive are those of the source. No cut-off for these calls is given here.

T1 sequence (Q9Y5N1 whole entry): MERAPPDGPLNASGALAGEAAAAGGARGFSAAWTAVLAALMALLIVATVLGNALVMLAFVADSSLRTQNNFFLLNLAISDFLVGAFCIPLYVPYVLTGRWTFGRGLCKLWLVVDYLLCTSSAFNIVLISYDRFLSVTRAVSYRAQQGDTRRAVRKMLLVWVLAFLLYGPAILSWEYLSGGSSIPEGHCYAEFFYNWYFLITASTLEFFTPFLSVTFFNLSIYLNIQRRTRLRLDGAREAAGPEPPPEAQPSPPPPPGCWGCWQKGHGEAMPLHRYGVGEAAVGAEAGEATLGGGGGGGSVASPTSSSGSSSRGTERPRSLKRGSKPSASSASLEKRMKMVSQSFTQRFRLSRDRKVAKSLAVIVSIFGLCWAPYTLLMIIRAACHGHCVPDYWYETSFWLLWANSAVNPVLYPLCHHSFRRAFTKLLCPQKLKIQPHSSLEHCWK

One may read the Ki as a measure of affinity in units of concentration, obtained from inhibition or displacement. Usually EC50 stands for the concentration needed to bring the measured effect to its halfway point. As for `CC(C)(C)c1ccc(NCCc2cnc[nH]2)cc1`, the Ki in experiment [1] was found to be 0.89 nM. For the same molecule, the EC50 in experiment [2] (read-out: EC50) was determined as 1.6 nM.

In the case of `Cc1ccc(NCCc2c[nH]cn2)cc1C`, in experiment [3], the Activity stood at 59%.

For the molecule `Cc1ccc(NCCc2c[nH]cn2)cc1`, the Activity in experiment [3] was 49%.

Turning to `COc1ccc(NCCc2c[nH]cn2)cc1`, in experiment [1], the Ki amounted to 24 nM. Further, the Activity in experiment [3] worked out at 56%. Besides, in experiment [2] (read-out: EC50), the EC50 amounted to 65 nM.

Turning to `c1nc(CCNC2CCCCC2)c[nH]1`, the Ki in experiment [1] was found to be 1600 nM. For the same molecule, the Activity in experiment [3] worked out at 31%. The EC50 in experiment [2] (read-out: EC50) turned out to be 3400 nM.

Take `NCCc1c[nH]cn1` [HISTAMINE]: in experiment [3], the Activity amounted to 110%.

Take `c1nc(CCNc2ccc(C3CCCCC3)cc2)c[nH]1`: in experiment [3], the outcome was inactive. For the same molecule, in experiment [2] (cho), the EC50 entry was “Not Active”.

With `FC(F)(F)c1ccc(NCCc2c[nH]cn2)cc1`, the Ki in experiment [1] amounted to 1.1 nM. Also, in experiment [3], the Activity worked out at 56%. Further, in experiment [2] (read-out: EC50), the EC50 came to 19 nM.

As to `COCCCC/C(=N\OCCN)c1ccc(C(F)(F)F)cc1` [FLUVOXAMINE], the Time in experiment [4] is 19.9 s; in experiment [5], 30.7 s.

The values above are taken from ChEMBL document CHEMBL1158577, “Role of hydrophobic substituents on the terminal nitrogen of histamine in receptor binding and agonist activity: development of an orally active histamine type 3 receptor agonist and evaluation of its antistress activity in mice” (J Med Chem, 2010).
